The term EC50 denotes the midpoint of the concentration-response curve. The IC50 is the concentration at which inhibition is half-maximal.

What all share (type): functional, cell-based
Test [1] has as its system CEM-SS. Kind of test: Anticytopathic activity was measured against HIV-1(RF strain) in CEM-SS human lymphoblastoid target cells. Put shortly: (§1)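 Cell lines in RPMI 1640 without phenol red, with 5% fetal bovine serum, 2 mM L-glutamine and 50 µg/mL gentamicin, at 37 °C and 5% CO2. Seeded at 5 × 10^5 cells/well and infected with pretitered virus at MOI 0.01-0.05, chosen for complete cell killing by day 6. Half-log aqueous dilutions of acetate salts tested in triplicate. XTT formazan read after 6 days; EC50 is 50% inhibition of virus-induced killing.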

In test [2] the test system is CEM-SS. As to the kind of experiment: Anticytopathic activity was measured against HIV-2(CBL-20 strain) in CEM-SS human lymphoblastoid target cells. Put shortly:
as §1
(Cytopathic effects are the visible damage that an infection or toxin causes in cultured cells.)

In test [3] the test system is C-344 cell line. As to the kind of experiment: Anti -HIV activity was measured against C-344/HIV-1(RF). The note with it: Homo sapiens. Put shortly:
as §1

Test [4] has as its system C-344 cell line. Kind of test: Cytotoxicity was measured against C-344/HIV-1(RF). To be noted: Homo sapiens. In short, it runs like this: (§2)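 Cytotoxicity was measured in cells-plus-drug control wells run alongside the antiviral assay. Serial half-log dilutions of acetate salts were tested in triplicate. After 6 days at 37 °C, viability was read spectrophotometrically by XTT reduction to soluble formazan. IC50 is the concentration giving a 50% decrease in viable cell number.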

Test [5] relates to C8166. Kind of test: Cytotoxicity was measured against C8166/HIV-1(RF). The note with it: Homo sapiens. Put shortly: as §2
The subject of test [6] is C8166. Kind of test: Anti -HIV activity was measured against C8166/HIV-1(RF). The note with it: Homo sapiens. In short, it runs like this:
as §1

In test [7] the test system is CEM-SS. Kind of test: Cytotoxicity was measured against CEM-SS/HIV-1 (NIH-DZ). To be noted: Homo sapiens. In short, it runs like this:
as §2

Test [8] deals with CEM-SS. Kind of test: Cytotoxicity was measured against CEM-SS/HIV-1 (RF). The note with it: Homo sapiens. In short, it runs like this:
as §2

The test system of test [9] is CEM-SS. Kind of test: Anti -HIV activity was measured against CEM-SS/HIV-1 (NIH-DZ). To be noted: Homo sapiens. Put shortly:
as §1

Test [10] concerns CEM-SS. Kind of test: Anti-HIV activity was measured against HIV-1 Lymphotropic 205 clinical isolates in CEM-SS cells. To be noted: Homo sapiens. In short, it runs like this: as §1
Test [11] has as its system CEM-SS. As to the kind of experiment: Anti-HIV activity was measured against HIV-1 Lymphotropic G clinical isolates in CEM-SS cells. The note with it: Homo sapiens. In short, it runs like this: as §1
For test [12], the system named is CEM-SS. As to the kind of experiment: Anti-HIV activity was measured against HIV-1 Lymphotropic MCK clinical isolates in CEM-SS cells. To be noted: Homo sapiens. In short, it runs like this: as §1
Test [13] has as its system CEM-SS. As to the kind of experiment: Anti-HIV activity was measured against HIV-1 Lymphotropic PM16 clinical isolates in CEM-SS cells. To be noted: Homo sapiens. In short, it runs like this:
as §1

The test system of test [14] is CEM-SS. Kind of test: Anti-HIV activity was measured against HIV-1 Promonocytropic 214 clinical isolates in CEM-SS cells. The note with it: Homo sapiens. Put shortly:
as §1

Test [15] concerns CEM-SS. Kind of test: Anti-HIV activity was measured against HIV-1 Promonocytropic MN clinical isolates in CEM-SS cells. The note with it: Homo sapiens. In short, it runs like this: as §1
The test system of test [16] is CEM-SS. Kind of test: Anti-HIV activity was measured against HIV-1 Promonocytropic SKI clinical isolates in CEM-SS cells. The note with it: Homo sapiens. Put shortly:
as §1

Test [17] relates to CEM-SS. Kind of test: Anti-HIV activity was measured against HIV-1 Promonocytropic TPI clinical isolates in CEM-SS cells. To be noted: Homo sapiens. In short, it runs like this: as §1
The test system of test [18] is CEM-SS. As to the kind of experiment: Anti-HIV activity was measured against HIV-1,LAV laboratory strains in CEM-SS cells. To be noted: Homo sapiens. Put shortly:
as §1

Test [19] has as its system CEM-SS. As to the kind of experiment: Anti-HIV activity was measured against HIV-1,RF laboratory strains in CEM-SS cells. To be noted: Homo sapiens. In short, it runs like this:
as §1

The subject of test [20] is CEM-SS. Kind of test: Anti-HIV activity was measured against HIV-2 CBL-20 laboratory strains in CEM-SS cells. The note with it: Homo sapiens. In short, it runs like this: as §1
Test [21] deals with CEM-SS. Kind of test: Anti-HIV activity was measured against HIV-2 MS laboratory strains in CEM-SS cells. The note with it: Homo sapiens. In short, it runs like this: as §1
Test [22] relates to CEM-SS. As to the kind of experiment: Anti-HIV activity was measured against HIV-2 NIH-DZ strain laboratory strains in CEM-SS cells. To be noted: Homo sapiens. In short, it runs like this:
as §1

Test [23] has as its system CEM-SS. As to the kind of experiment: Anti-HIV activity was measured against HIV-2 ROD strain laboratory strains in CEM-SS cells. To be noted: Homo sapiens. Put shortly: as §1
Test [24] concerns CCRF-CEM. As to the kind of experiment: Anti -HIV activity was measured against 174*CEM/HIV-1(IIIB). To be noted: Homo sapiens. In short, it runs like this: as §1
In test [25] the test system is CCRF-CEM. Kind of test: Cytotoxicity was measured against 174*CEM/HIV-1(IIIB). To be noted: Homo sapiens. Put shortly:
as §2

Test [26] has as its system MT2. As to the kind of experiment: Anti -HIV activity was measured against MT-2/HIV-1(RF). To be noted: Homo sapiens. In short, it runs like this: (§3)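 MT-2 cells (RPMI 1640 without phenol red, 5% FBS, 2 mM L-glutamine, 50 µg/mL gentamicin; 37 °C, 5% CO2) seeded at 5 × 10^5 cells/well and infected at an MOI pretitered for complete cell killing by day 6 (MOI 0.01-0.05). Serial half-log aqueous dilutions of acetate salt added in triplicate. After 6 days at 37 °C, viability read by XTT formazan. EC50 = 50% inhibition of virus-induced killing.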

Test [27] relates to MT2. As to the kind of experiment: Anti -HIV activity was measured against MT-2/HIV-2(NIH-DZ). The note with it: Homo sapiens. Put shortly:
as §3

The test system of test [28] is MT2. Kind of test: Anti-HIV activity was measured against drug resistant HIV-1 A17 in MT-2 cells. To be noted: Homo sapiens. Put shortly:
as §3

The subject of test [29] is MT2. Kind of test: Anti-HIV activity was measured against drug resistant HIV-1 G9106 in MT-2 cells. To be noted: Homo sapiens. In short, it runs like this: as §3
The test system of test [30] is LDV-7 cell line. Kind of test: Anti -HIV activity was measured against LDV-7/HIV-1(RF). The note with it: Homo sapiens. In short, it runs like this:
as §1

In test [31] the test system is LDV-7 cell line. As to the kind of experiment: Cytotoxicity was measured against LDV-7/HIV-1(RF). The note with it: Homo sapiens. In short, it runs like this: as §2
The test system of test [32] is MT2. Kind of test: Cytotoxicity was measured against MT-2/HIV-1(RF). To be noted: Homo sapiens. In short, it runs like this: as §2
In test [33] the test system is MT2. As to the kind of experiment: Cytotoxicity was measured against MT-2/HIV-2(NIH-DZ). To be noted: Homo sapiens. In short, it runs like this: as §2
The test system of test [34] is PMC. As to the kind of experiment: Cytotoxicity was measured against PMCs/HIV-1(Ba-L). The note with it: Homo sapiens.
Test [35] deals with PMC. As to the kind of experiment: Anti -HIV activity was measured against PMCs/HIV-1(Ba-L). The note with it: Homo sapiens. Put shortly: (§4)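 Lymphocytes and macrophages were isolated fresh from donor whole blood by Ficoll-Hypaque centrifugation. They were infected at an MOI giving maximal virus production by day 6 and treated with half-log dilutions of acetate salts in triplicate. After 6 days at 37 °C, RT activity or p24 core protein was quantified in cell-free supernatants. EC50 is 50% inhibition of virus production.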

The subject of test [36] is PBL. Kind of test: Anti -HIV activity was measured against PBLs/HIV-1 (WEJO). The note with it: Homo sapiens. Put shortly:
as §4

Test [37] concerns PBL. As to the kind of experiment: Cytotoxicity was measured against PBLs/HIV-1 (WEJO). The note with it: Homo sapiens.
In test [38] the test system is CEM-SS. As to the kind of experiment: Anti-HIV activity was measured against HIV-1,IIIB laboratory strains in CEM-SS cells. The note with it: Homo sapiens. In short, it runs like this: as §1
The test system of test [39] is AA5. As to the kind of experiment: Anti -HIV activity was measured against AA5/HIV-1(IIIB). The note with it: Homo sapiens. Put shortly:
as §1

The subject of test [40] is CEM-SS. As to the kind of experiment: Anti -HIV activity was measured against CEM-SS/HIV-1 (RF). To be noted: Homo sapiens. In short, it runs like this:
as §1

Test [41] has as its system AA5. Kind of test: Cytotoxicity was measured against AA5/HIV-1(IIIB). The note with it: Homo sapiens. Put shortly: as §2

Take `COc1cc(C)cc2c(-c3c(O)cc(O)c4c3C[C@@H](C)N[C@@H]4C)cc(-c3cc(-c4c(O)cc(O)c5c4C[C@@H](C)N[C@@H]5C)c4cc(C)cc(OC)c4c3O)c(O)c12` (stereo in doubt; form 1) [MICHELLAMINE A]: the EC50 in test [1] (Homo sapiens, CEM-SS) amounted to 10 µM; in test [2] it was 10 µM.
Molecule `COc1cc(C)cc2c(-c3c(O)cc(O)c4c3C[C@@H](C)N[C@@H]4C)cc(-c3cc(-c4c(O)cc(O)c5c4C[C@@H](C)N[C@@H]5C)c4cc(C)cc(OC)c4c3O)c(O)c12` (stereo in doubt; form 2) [MICHELLAMINE A] gave an EC50 in [1] (cem-ss) of 13 µM.
With `COc1cc(C)cc2c(-c3c(O)cc(O)c4c3C[C@@H](C)N[C@@H]4C)cc(-c3cc(-c4c(O)cc(O)c5c4C[C@@H](C)N[C@@H]5C)c4cc(C)cc(OC)c4c3O)c(O)c12` (stereo in doubt; form 3) [MICHELLAMINE A], the half-maximal effective concentration (EC50) in test [3] stood at 39 µM; in test [6], 88 µM; in test [9], 1 µM; in [10] it was 11 µM; in test [11], 3 µM; in test [12] it was 3 µM. In addition, the EC50 came to 12 µM in test [13]; 10 µM in test [14]; 13 µM in test [15]; 12 µM in test [16]; 6 µM in [17]; 4 µM in test [18]. Further, the EC50 worked out at 12 µM in test [19]; 2 µM in [20]; 7 µM in test [21]; 5 µM in [22]; 18 µM in [23]; 2 µM in test [2]. Besides, the EC50 in [24] was determined as 23 µM; in [26] it was 40 µM; in [27] it was 6 µM; in test [28] it was 9 µM; in test [29] it was 5 µM; in [30], 13 µM. The EC50 in test [35] stood at 10 µM; in test [36], 5 µM; in test [38], 1 µM; in [39] it was 33 µM; in test [40], 13 µM. Also, the IC50 in test [4] was 160 µM; in test [5], above 240 µM; in [7] it was 42 µM; in test [8] it was 120 µM; in [25] it was above 125 µM; in test [31], 100 µM. Also, the IC50 in test [32] is 200 µM; in test [33] it was 100 µM; in [34] it was above 240 µM; in test [37], above 240 µM; in test [41], above 125 µM.

(Values after ChEMBL document CHEMBL1127538, “Anti-HIV michellamines from Ancistrocladus korupensis” (J Med Chem, 1994).)
